In ChEMBL document CHEMBL1135709, “2,6-Di(omega-aminoalkyl)-2,5,6,7-tetrahydropyrazolo[3,4,5-mn]pyrimido[5,6,1-de]acridine-5,7-diones: novel, potent, cytotoxic, and DNA-binding agents” (J Med Chem, 2002):
Values belong to the compound of their own block, whether it stands above or below them.

Legend:
LOX IMVI [1] = assay: Percent growth of NCI cell line, melanoma: LOX IMVI exposed for 48 hr at 10e-4 concentration; format: functional, Homo sapiens
Summary of the method: (§1)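 NCI panel cell lines exposed 48 h to 10^-8, 10^-6 and 10^-4 M drug; read-out is percent growth at each concentration.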

OVCAR-4 [2] = assay: Percent growth of NCI cell line, ovarian: OVCAR-4 exposed for 48 hr at 10e-4 concentration; format: functional, Homo sapiens; summary of the method: as §1
SNB-19 [3] = assay: Percent growth of NCI cell line, CNS: SNB-19 exposed for 48 hr at 10e-4 concentration; format: functional, Homo sapiens; summary of the method: as §1
MCF7 [4] = assay: Percent growth of NCI cell line, breast: MCF-7 exposed for 48 hr at 10e-6 concentration; format: functional, Homo sapiens; summary of the method: as §1
HT-29 = assay: In vitro cytotoxic potency against HT-29 (human colon adenocarcinoma) cell line.; format: functional, cell-based
LOX IMVI [5] = assay: Percent growth of NCI cell line, melanoma: LOX IMVI exposed for 48 hr at 10e-6 concentration; format: functional, Homo sapiens; summary of the method: as §1
DU-145 [6] = assay: Percent growth of NCI cell line, prostate: DU-145 exposed for 48 hr at 10e-8 concentration; format: functional, Homo sapiens; summary of the method: as §1
LOX IMVI [7] = assay: Percent growth of NCI cell line, melanoma: LOX IMVI exposed for 48 hr at 10e-8 concentration; format: functional, Homo sapiens; summary of the method: as §1
SNB-19 [8] = assay: Percent growth of NCI cell line, CNS: SNB-19 exposed for 48 hr at 10e-6 concentration; format: functional, Homo sapiens; summary of the method: as §1
LoVo [9] = assay: Cytotoxicity activity on LoVo human adenocarcinoma cell line after 1 hr of drug exposure; format: functional, cell-based
Summary of the method: (§2)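 LoVo (sensitive) and LoVo/Dx (resistant) human colon adenocarcinoma cells seeded at 2.5 × 10^5 cells/mL medium; drug solutions added to culture. IC50 = drug concentration inhibiting cell growth by 50%, assays in triplicate.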

DU-145 [10] = assay: Percent growth of NCI cell line, prostate: DU-145 exposed for 48 hr at 10e-6 concentration; format: functional, Homo sapiens; summary of the method: as §1
DU-145 [11] = assay: Percent growth of NCI cell line, prostate: DU-145 exposed for 48 hr at 10e-4 concentration; format: functional, Homo sapiens; summary of the method: as §1
HCT-15 [12] = assay: Percent growth of NCI cell line, colon: HCT-15 exposed for 48 hr at 10e-4 concentration; format: functional, Homo sapiens; summary of the method: as §1
[13] = Percent growth of NCI cell line, leucemia K562 exposed for 48 hr at 10e-6 concentration; format: functional, Homo sapiens; summary of the method: as §1
HCT-15 [14] = assay: Percent growth of NCI cell line, colon: HCT-15 exposed for 48 hr at 10e-6 concentration; format: functional, Homo sapiens; summary of the method: as §1
MCF7 [15] = assay: Percent growth of NCI cell line, breast: MCF-7 exposed for 48 hr at 10e-8 concentration; format: functional, Homo sapiens; summary of the method: as §1
NCI-H460 [16] = assay: Percent growth of NCI cell line, lung-nsc: NCI-H460 exposed for 48 hr at 10e-8 concentration; format: functional, Homo sapiens; summary of the method: as §1
786-0 [17] = assay: Percent growth of NCI cell line, renal: 786-0 exposed for 48 hr at 10e-6 concentration; format: functional, Homo sapiens; summary of the method: as §1
786-0 [18] = assay: Percent growth of NCI cell line, renal: 786-0 exposed for 48 hr at 10e-4 concentration; format: functional, Homo sapiens; summary of the method: as §1
OVCAR-4 [19] = assay: Percent growth of NCI cell line, ovarian: OVCAR-4 exposed for 48 hr at 10e-6 concentration; format: functional, Homo sapiens; summary of the method: as §1
786-0 [20] = assay: Percent growth of NCI cell line, renal: 786-0 exposed for 48 hr at 10e-8 concentration; format: functional, Homo sapiens; summary of the method: as §1
Calf thymus DNA = assay: CT-DNA binding required to produce a 50% drop in fluorescence of DNA-bound ethidium.; format: nucleic-acid assay; conditions: Bos taurus
Summary of the method: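 Ethidium displacement from calf thymus DNA in 10 mM Na2HPO4, 10 mM NaH2PO4, 1 mM EDTA, pH 7.0, containing 1.26 μM ethidium bromide and 1 μM CT-DNA. Drug added serially from ~5 mM DMSO stock; 20 °C; fluorescence excitation 546 nm, emission 595 nm. C50 = drug concentration lowering DNA-bound ethidium fluorescence by 50%, mean of three determinations.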

[21] = Percent growth of NCI cell line, leucemia K562 exposed for 48 hr at 10e-8 concentration; format: functional, Homo sapiens; summary of the method: as §1
LoVo [22] = assay: Cytotoxicity activity on LoVo/Dx human adenocarcinoma cell line after 144 hr of drug exposure; format: functional, cell-based
Summary of the method: (§3)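 LoVo (sensitive) and LoVo/Dx (resistant) human colon adenocarcinoma cells seeded at 2.5 × 10^5 cells/mL medium; drug solutions added to culture.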

NCI-H460 [23] = assay: Percent growth of NCI cell line, lung-nsc: NCI-H460 exposed for 48 hr at 10e-6 concentration; format: functional, Homo sapiens; summary of the method: as §1
LoVo [24] = assay: Cytotoxicity activity on LoVo/Dx human adenocarcinoma cell line after 1 hr of drug exposure; format: functional, cell-based; summary of the method: as §2
NCI-H460 [25] = assay: Percent growth of NCI cell line, lung-nsc: NCI-H460 exposed for 48 hr at 10e-4 concentration; format: functional, Homo sapiens; summary of the method: as §1
HCT-15 [26] = assay: Percent growth of NCI cell line, colon: HCT-15 exposed for 48 hr at 10e-8 concentration; format: functional, Homo sapiens; summary of the method: as §1
MCF7 [27] = assay: Percent growth of NCI cell line, breast: MCF-7 exposed for 48 hr at 10e-4 concentration; format: functional, Homo sapiens; summary of the method: as §1
OVCAR-4 [28] = assay: Percent growth of NCI cell line, ovarian: OVCAR-4 exposed for 48 hr at 10e-8 concentration; format: functional, Homo sapiens; summary of the method: as §1
SNB-19 [29] = assay: Percent growth of NCI cell line, CNS: SNB-19 exposed for 48 hr at 10e-8 concentration; format: functional, Homo sapiens; summary of the method: as §1
LoVo [30] = assay: Cytotoxicity activity on LoVo human adenocarcinoma cell line after 144 hr of drug exposure; format: functional, cell-based; summary of the method: as §3
[31] = Percent growth of NCI cell line, leucemia K562 exposed for 48 hr at 10e-4 concentration; format: functional, Homo sapiens; summary of the method: as §1

Compound: CN(C)CCn1c(=O)c2ccc3c4c(nn3CCN3CCCCC3)c3ccccc3n(c1=O)c24
IC50 (HT-29): 4.1 nM | C50 (Calf thymus DNA): 0.05 µM

Compound: CCN(CC)CCn1c(=O)c2ccc3c4c(nn3CCN(CC)CC)c3ccccc3n(c1=O)c24
IC50 (HT-29): 29 nM | C50 (Calf thymus DNA): 0.051 µM

Compound: CN(C)CCn1c(=O)c2ccc3c4c(nn3CCN3CCCC3)c3ccccc3n(c1=O)c24
IC50 (HT-29): 9.2 nM | C50 (Calf thymus DNA): 0.049 µM

Compound: COc1ccc2c(c1)c1nn(CCN3CCCC3)c3ccc4c(=O)n(CCN(C)C)c(=O)n2c4c13
IC50 (HT-29): 0.17 nM | C50 (Calf thymus DNA): 0.065 µM

Compound: CN(C)CCn1c(=O)c2ccc3c4c(nn3CCN3CCCC3)c3cc([N+](=O)[O-])ccc3n(c1=O)c24
IC50 (HT-29): 1.4 nM | C50 (Calf thymus DNA): 0.048 µM

Compound: CN(C)CCn1c(=O)c2ccc3c4c(nn3CCN3CCCCC3)c3cc(N)ccc3n(c1=O)c24
IC50 (HT-29): 0.17 nM | C50 (Calf thymus DNA): 0.006 µM

Now from value to compound, other results behind:

C50 (Calf thymus DNA): 0.056 µM
Compound: CN(C)CCn1c(=O)c2ccc3c4c(nn3CCN(C)C)c3cc(O)ccc3n(c1=O)c24
Growth (LOX IMVI [1]): -79% | Growth (OVCAR-4 [2]): -60% | Growth (SNB-19 [3]): -72% | Growth (MCF7 [4]): -17% | IC50 (HT-29): 39 nM | Growth (LOX IMVI [5]): -48% | Growth (DU-145 [6]): 71% | Growth (LOX IMVI [7]): 63% | Growth (SNB-19 [8]): -1% | IC50 (LoVo [9]): 220 nM | Growth (DU-145 [10]): 0% | Growth (DU-145 [11]): -50% | Growth (HCT-15 [12]): -68% | Growth [13]: 7% | Growth (HCT-15 [14]): 21% | Growth (MCF7 [15]): 60% | Growth (NCI-H460 [16]): 71% | Growth (786-0 [17]): -11% | Growth (786-0 [18]): -82% | Growth (OVCAR-4 [19]): -19% | Growth (786-0 [20]): 43% | Growth [21]: 84% | IC50 (LoVo [22]): 170 nM | Growth (NCI-H460 [23]): -23% | IC50 (LoVo [24]): 80 nM | Growth (NCI-H460 [25]): -74% | Growth (HCT-15 [26]): 85% | Growth (MCF7 [27]): -64% | Growth (OVCAR-4 [28]): 70% | Growth (SNB-19 [29]): 65% | IC50 (LoVo [30]): 11 nM | Growth [31]: -66%

C50 (Calf thymus DNA): 0.12 µM
Compound: CN(C)CCCn1c(=O)c2ccc3c4c(nn3CCN(C)C)c3ccccc3n(c1=O)c24
IC50 (HT-29): 37 nM

C50 (Calf thymus DNA): 0.56 µM
Compound: CN(C)CCCn1c(=O)c2ccc3c4c(nn3CCCN(C)C)c3ccccc3n(c1=O)c24
IC50 (HT-29): 135 nM
